Reference: ChEMBL document CHEMBL1132578, “New peptidic cysteine protease inhibitors derived from the electrophilic alpha-amino acid aziridine-2,3-dicarboxylic acid” (J Med Chem, 1999)
The source made the active and inactive calls. No cut-off for these calls is given here.

What was measured:
[1] = target: Cathepsin B (Bos taurus) (UniProt P07688); experiment: Evaluated for second-order rate constants for the inactivation of mammalian lysosomal cathepsin B.
[2] = target: Procathepsin L (Homo sapiens) (UniProt P07711); experiment: Evaluated for second-order rate constants for the inactivation of mammalian lysosomal cathepsin L.
[3] = target: T1, Papain (Carica papaya) (UniProt P00784); experiment: Second-order rate constants for the inactivation of papain (vacuolar plant enzyme)
T1 sequence (whole entry): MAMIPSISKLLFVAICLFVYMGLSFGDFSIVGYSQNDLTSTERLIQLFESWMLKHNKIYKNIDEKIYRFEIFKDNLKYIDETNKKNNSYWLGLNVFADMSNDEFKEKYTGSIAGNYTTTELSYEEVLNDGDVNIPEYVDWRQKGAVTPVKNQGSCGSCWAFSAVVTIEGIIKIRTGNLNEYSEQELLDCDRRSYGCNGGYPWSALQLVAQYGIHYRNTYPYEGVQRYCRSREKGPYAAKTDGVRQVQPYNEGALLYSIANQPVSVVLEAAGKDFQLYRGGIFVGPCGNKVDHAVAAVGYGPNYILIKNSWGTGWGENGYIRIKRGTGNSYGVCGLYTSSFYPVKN
How it was run: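 Papain with L-BAPA (405 nm) in 50 mM phosphate pH 6.5, 5 mM EDTA, 5 mM cysteine, or with Z-Phe-Arg-AMC in phosphate pH 6.5 with DTT, EDTA, Brij 35; 25 °C. kobs at 3–7 inhibitor concentrations, continuous or dilution assay; k2nd = ki/Ki, or from linear kobs vs [I] when unsaturated; substrate-corrected (Km 2.5 mM L-BAPA, 0.09 mM Z-Phe-Arg-AMC).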

[4] = target: T2, Calpain-2 catalytic subunit (Sus scrofa, UniProt P43367); experiment: Inhibition constant for the non time dependent inhibition of Calpain 2
T2 sequence (P43367 whole entry): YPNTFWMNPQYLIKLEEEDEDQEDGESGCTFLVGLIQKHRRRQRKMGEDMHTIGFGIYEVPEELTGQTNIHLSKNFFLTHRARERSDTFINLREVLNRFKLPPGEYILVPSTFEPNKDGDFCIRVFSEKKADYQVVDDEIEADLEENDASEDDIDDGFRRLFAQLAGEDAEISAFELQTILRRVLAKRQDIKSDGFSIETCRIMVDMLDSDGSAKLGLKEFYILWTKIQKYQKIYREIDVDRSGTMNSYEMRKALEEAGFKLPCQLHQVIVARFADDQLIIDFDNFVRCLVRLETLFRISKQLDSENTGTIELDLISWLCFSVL
How it was run: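 Calpain I or II with Suc-Leu-Tyr-AMC in 50 mM Tris pH 7.5, 5 mM CaCl2, 2.5 mM EDTA, 2.5 mM DTT. Enzyme preincubated in buffer 30 min, assayed at 25 °C, fluorescence 460 nm (excitation 380 nm). Ki from Dixon plots, corrected to zero substrate with Km 0.4 mM (calpain I) or 0.22 mM (calpain II).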

[5] = target: T3, Pro-cathepsin H (Homo sapiens, UniProt P09668); experiment: Inhibition constant for the non time dependent inhibition of cathepsin H
T3 sequence (P09668 whole entry): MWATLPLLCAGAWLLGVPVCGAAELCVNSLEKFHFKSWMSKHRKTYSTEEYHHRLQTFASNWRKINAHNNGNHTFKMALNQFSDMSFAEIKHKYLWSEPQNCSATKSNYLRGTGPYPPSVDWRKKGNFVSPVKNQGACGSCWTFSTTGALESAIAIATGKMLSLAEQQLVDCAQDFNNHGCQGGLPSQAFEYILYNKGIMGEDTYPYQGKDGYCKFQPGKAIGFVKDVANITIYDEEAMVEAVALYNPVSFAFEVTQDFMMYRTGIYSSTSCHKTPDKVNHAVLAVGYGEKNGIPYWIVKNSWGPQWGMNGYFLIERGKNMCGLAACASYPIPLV

[6] = target: T1, Papain (Carica papaya); experiment: Second-order rate constants for the inactivation of papain at pH 4 (vascular plant enzyme)
How it was run: (§1)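 Papain (0.5 mg mL-1) with 1.4–1.5 mM L-BAPA, read at 405 nm, 25 °C. Buffers: 50 mM citrate for pH 4–6, phosphate for pH 6–8, borate for pH 8–9. kobs came from continuous or dilution assays at 3–7 inhibitor concentrations. k_i/K_i came from a hyperbolic or linear fit, corrected to zero substrate (Km 2.5 mM).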

[7] = target: T1, Papain (Carica papaya); experiment: Second-order rate constants for the inactivation of papain at pH 6.5(vascular plant enzyme); how it was run: as §1
[8] = target: T1, Papain (Carica papaya); experiment: Second-order rate constants for the inactivation of papain at pH 8(vascular plant enzyme); how it was run: as §1
[9] = target: T1, Papain (Carica papaya); experiment: Second-order rate constants for the inactivation of papain (vascular plant enzyme); no inhibition

Procathepsin L (Homo sapiens), sequence (P07711 114-333 limits assumed): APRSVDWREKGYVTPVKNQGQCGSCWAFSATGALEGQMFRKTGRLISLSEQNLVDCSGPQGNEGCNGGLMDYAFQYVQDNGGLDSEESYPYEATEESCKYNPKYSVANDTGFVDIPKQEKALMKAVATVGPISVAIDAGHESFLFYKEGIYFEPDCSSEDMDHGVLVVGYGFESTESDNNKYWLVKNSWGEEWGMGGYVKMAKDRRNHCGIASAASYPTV

Row | ki/Ki [1] [M⁻¹ s⁻¹] | ki/Ki [2] [M⁻¹ s⁻¹] | ki/Ki [3] [M⁻¹ s⁻¹] | Compound | further results
1 | 2.08 | 0.483 | 2.95 | CCOC(=O)[C@@H]1[C@@H](C(=O)OCC)N1C(=O)[C@H](Cc1ccccc1)NC(=O)[C@H](C)NC(=O)OCc1ccccc1 | 
2 |  |  | 1.27 | CCOC(=O)C1C(C(=O)OCc2ccccc2)N1C(=O)[C@H](Cc1ccccc1)NC(=O)OC(C)(C)C (some centres undefined) | 
3 | 7.02 | 5.25 | 8.72 | CCOC(=O)[C@@H]1[C@@H](C(=O)OCC)N1C(=O)[C@H](C)NC(=O)[C@H](Cc1ccccc1)NC(=O)CNC(=O)OCc1ccccc1 | 
4 | 0.3 | 0.267 | 0.7 | CCOC(=O)[C@H]1[C@H](C(=O)OCC)N1C(=O)C(Cc1ccccc1)NC(=O)OC(C)(C)C (single isomer, unassigned) | 
5 | 7.38 | 4.68 | 20.5 | CCOC(=O)C1C(C(=O)OCc2ccccc2)N1C(=O)[C@H](C)NC(=O)[C@H](Cc1ccccc1)NC(=O)OC(C)(C)C (some centres undefined) | 
6 | 6.48 | 5.28 | 4.95 | CCOC(=O)[C@@H]1[C@@H](C(=O)OCC)N1C(=O)CNC(=O)CNC(=O)OCc1ccccc1 | 
7 | 0.367 | 0.55 | 0.35 | CCOC(=O)[C@H]1[C@H](C(=O)OCC)N1C(=O)[C@H](Cc1ccccc1)NC(=O)C(C)NC(=O)OCc1ccccc1 (single isomer, unassigned) | 
8 | 4.28 | 5.23 | 3.75 | CCOC(=O)[C@H]1[C@H](C(=O)N[C@@H](CC(C)C)C(=O)OCc2ccccc2)N1C(=O)[C@H](Cc1ccccc1)NC(=O)OC(C)(C)C | Ki [4]: 42 µM; Ki [5]: 137 µM
9 | 32.3 | 98.3 | 12.8 | CCOC(=O)[C@H]1[C@H](C(=O)N[C@@H](CC(C)C)C(=O)N2CCCC2C(=O)OCc2ccccc2)N1C(=O)[C@H](Cc1ccccc1)NC(=O)OC(C)(C)C (some centres undefined) | 
10 | 2.03 | 3.65 | 2.85 | CCOC(=O)[C@@H]1[C@@H](C(=O)N[C@@H](CC(C)C)C(=O)OCc2ccccc2)N1C(=O)[C@H](Cc1ccccc1)NC(=O)OC(C)(C)C | Ki [5]: 93 µM
11 | 7.58 | 7.82 | 22.8 | CCOC(=O)[C@@H]1[C@@H](C(=O)OCC)N1C(=O)[C@H](C)NC(=O)[C@@H](Cc1ccccc1)NC(=O)OC(C)(C)C | 
12 | 7.5 |  | 5.35 | CCOC(=O)[C@@H]1[C@@H](C(=O)N[C@@H](CC(C)C)C(=O)N2CCCC2C(=O)OCc2ccccc2)N1C(=O)[C@H](Cc1ccccc1)NC(=O)OC(C)(C)C (some centres undefined) | 
13 |  | 1.65 | 1.08 | CCOC(=O)C1C(C(=O)OCC)N1C(=O)[C@H](CC(C)C)NC(=O)OCC1c2ccccc2-c2ccccc21 (some centres undefined) | 

More lines, now with the values behind:

Row | Compound | ki/Ki [1] [M⁻¹ s⁻¹] | ki/Ki [2] [M⁻¹ s⁻¹] | ki/Ki [3] [M⁻¹ s⁻¹] | further results
14 | CCOC(=O)C1NC1C(=O)N[C@H](CC(C)C)C(=O)NCCC(C)C (some centres undefined) |  |  | 55 | 
15 | CCOC(=O)C1NC1C(=O)N[C@@H](CC(C)C)C(=O)NCCC(C)C (some centres undefined) |  |  | 3 | 
16 | CCOC(=O)[C@@H]1N[C@H]1C(=O)N[C@@H](CC(C)C)C(=O)O |  |  | 1.05 | 
17 | CCOC(=O)[C@@H]1[C@@H](C(=O)OCC)N1C(=O)[C@H](C)NC(=O)OC(C)(C)C |  |  | 0.717 | 
18 | CCOC(=O)C1C(C(=O)O)N1C(=O)[C@H](Cc1ccccc1)NC(=O)OC(C)(C)C (some centres undefined) | 20.5 | 3.13 | 8.42 | 
19 | CCOC(=O)C1NC1C(=O)OCC (centres undefined) |  |  |  | ki/Ki [6]: 1.02 M⁻¹ s⁻¹
20 | CC(C)CCNC(=O)[C@H](CC(C)C)NC(=O)[C@H]1N[C@@H]1C(=O)O |  |  | 0.167 | 
21 | CCOC(=O)C1C(C(=O)OCc2ccccc2)N1C(=O)CNC(=O)[C@H](CC(C)C)NC(=O)OC(C)(C)C (some centres undefined) | 4 | 53.9 | 2.48 | 
22 | CCOC(=O)C1NC1C(=O)N[C@@H](CC(C)C)C(=O)OCc1ccccc1 (some centres undefined) | 0.683 | 52.2 | 3.57 | ki/Ki [6]: 13.1 M⁻¹ s⁻¹; ki/Ki [7]: 2.8 M⁻¹ s⁻¹; ki/Ki [8]: 0.4 M⁻¹ s⁻¹; Ki [5]: 260 µM
23 | CC[C@H](C)C(NC(=O)[C@@H]1N[C@H]1C(=O)NCC(C)C)C(=O)N1CCCC1C(=O)O (single isomer, unassigned) | 13 | 50 |  | ki/Ki [9]: inactive
24 | CC(C)CCNC(=O)C(CC(C)C)NC(=O)[C@@H]1N[C@H]1C(=O)O (single isomer, unassigned) |  |  | 0.167 | 
25 | CCOC(=O)[C@H]1N[C@@H]1C(=O)N[C@@H](CC(C)C)C(=O)N1CCC[C@H]1C(=O)OCc1ccccc1 | 6.75 | 35.7 | 3.78 | 
